Assay results as given in ChEMBL document CHEMBL4825662 (J Med Chem, 2021).
≈ marks a conversion by molar mass, not a printed value.

What was measured:
[1] = tested on: Human orthopneumovirus; experiment: Antiviral activity against Respiratory syncytial virus A2 infected in African green monkey Vero cells by Plaque reduction assay; type: functional, organism-based
[2] = Cytotoxicity against African green monkey Vero cells by MTT assay; type: cell-based; conditions: chlorocebus sabaeus
In short: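 Viability was assessed by MTT after culture with compound at 0.01 nM to 100 μM, run in parallel with plaque reduction assays. Values are the average of at least two testing occasions.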

[3] = Kinetic solubility of compound in PBS at 200 uM at pH 7.4 by LC-MS/LC-UV analysis; type: physicochemical; conditions: read-out: Kinetic_solubility
In short: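 Compound added from DMSO into PBS pH 7.4; precipitation measured across a range of concentrations.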

[4] = Apparent permeability of compound in wild type MDCK at 10 uM incubated for 1 hr by LC-MS/MS assay; type: ADME, Canis lupus familiaris; conditions: dog
[5] = Protein binding in rat plasma assessed as unbound fraction at 5 uM by LC-MS/MS analysis based equilibrium dialysis method; type: ADME, cell-free
[6] = Protein binding in dog plasma assessed as unbound fraction at 5 uM by LC-MS/MS analysis based equilibrium dialysis method; type: ADME, cell-free, Canis lupus familiaris
[7] = Protein binding in human plasma assessed as unbound fraction at 5 uM by LC-MS/MS analysis based equilibrium dialysis method; type: ADME, cell-free
[8] = Intrinsic clearance in Sprague-Dawley rat liver microsomes preincubated followed by NADPH addition and measured up to 45 mins by LC-MS/MS analysis; type: ADME, Microsome
[9] = Intrinsic clearance in Beagle dog liver microsomes preincubated followed by NADPH addition and measured up to 45 mins by LC-MS/MS analysis; type: ADME, Canis lupus familiaris, Microsome
[10] = Intrinsic clearance in human liver microsomes preincubated followed by NADPH addition and measured up to 45 mins by LC-MS/MS analysis; type: ADME, Microsome
[11] = Half life in Sprague-Dawley rat liver microsomes preincubated followed by NADPH addition and measured up to 45 mins by LC-MS/MS analysis; type: ADME, Microsome
[12] = Half life in Beagle dog liver microsomes preincubated followed by NADPH addition and measured up to 45 mins by LC-MS/MS analysis
[13] = Half life in human liver microsomes preincubated followed by NADPH addition and measured up to 45 mins by LC-MS/MS analysis; type: ADME, Microsome
[14] = Cmax in CD1 mouse at 5 mg/kg, po measured after 0.03 to 24 hrs by UHPLC-TOF method; type: ADME, organism-based; design: route oral, time upper 24 hrs, time lower 0.03 hrs, dose 5 mg/kg; conditions: in vivo
[15] = Clearance in CD1 mouse at 1 mg/kg, iv measured after 0.083 to 24 hrs by UHPLC-TOF method; type: ADME, organism-based; conditions: in vivo, time 0.083-24 hrs
[16] = Volume of distribution at steady state in CD1 mouse at 1 mg/kg, iv measured after 0.083 to 24 hrs by UHPLC-TOF method; type: ADME, organism-based; conditions: in vivo, time 0.083-24 hrs, read-out: Vdss
In short: (§1)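 Male CD-1 mice, acclimatized and individually housed, dosed IV and PO as amorphous-solid suspension. Terminal cardiac-puncture blood into heparinized tubes on wet ice, centrifuged at 4 °C within 15 min; plasma snap-frozen at −20 °C. IV arm sampled 2 min–24 h, oral arm 5 min–24 h. Plasma analysed by UHPLC-quadrupole-TOF MS.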

[17] = Oral bioavailability in CD1 mouse at 5 mg/kg measured after 0.03 to 24 hrs by UHPLC-TOF method; type: ADME, organism-based; conditions: in vivo, time 0.03-24 hrs; in short: as §1
[18] = Drug metabolism in human liver microsomes assessed as metabolite M1 formation at 10 uM incubated for 60 mins by HPLC method; type: ADME, Microsome; conditions: 1 h
In short: (§2)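 Compound at 10 μM was incubated with rat or human liver microsomes. Sites of metabolism were proposed from mass spectral fragmentation patterns.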

[19] = Drug metabolism in rat liver microsomes assessed as metabolite M1 formation at 10 uM incubated for 60 mins by HPLC method; type: ADME, Microsome; conditions: 1 h; in short: as §2
[20] = Thermodynamic solubility in PBS at 1 to 100 uM at pH 7.4 by HPLC-UV method; type: physicochemical; conditions: dose 1-100 µM, read-out: Therm_solubility
[21] = Cmax in Sprague-Dawley rat at 5 mg/kg, po administered via gavage measured after 0.02 to 24 hrs by tandem liquid chromatography/mass spectrometry; type: ADME, organism-based; design: route oral, dose 5 mg/kg, time upper 24 hrs, time lower 0.02 hrs; conditions: in vivo
In short: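 Male Sprague–Dawley rats weighing 200–250 g, 3 per route, were used. The i.v. bolus was 1 mg/kg at 1 mg/mL in 40:60 dimethylacetamide/saline. Oral gavage doses were 5 or 10 mg/kg at 5 mg/mL in 1% methyl cellulose with 0.1% Tween 80. Heparinized blood was taken at 0.02–24 h (ten time points). Plasma was analyzed by LC-MS/MS after acetonitrile precipitation.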

[22] = Clearance in Sprague-Dawley rat at 1 mg/kg, iv administered […] measured after 0.02 to 24 hrs by tandem liquid chromatography/mass spectrometry; type: ADME, organism-based; conditions: in vivo, time 0.02-24 hrs
[23] = Volume of distribution at steady state in Sprague-Dawley rat at 1 mg/kg, iv administered […] measured after 0.02 to 24 hrs by tandem liquid chromatography/mass spectrometry; type: ADME, organism-based; conditions: in vivo, time 0.02-24 hrs, read-out: Vdss
In short: (§3)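 Male Sprague–Dawley rats (200–250 g), 3 per route. IV bolus at 1 mg/kg, 1 mg/mL in 40:60 dimethylacetamide/saline; oral gavage at 5 or 10 mg/kg, 5 mg/mL in 1% methyl cellulose, 0.1% Tween 80 in water. Serial blood at 0.02–24 h (ten points) into heparin, spun at 4 °C, plasma frozen; acetonitrile protein precipitation, ESI LC-MS/MS with matrix curve and internal standards.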

[24] = Oral bioavailability in Sprague-Dawley rat at 10 mg/kg administered via gavage measured after 0.02 to 24 hrs by tandem liquid chromatography/mass spectrometry; type: ADME, organism-based; conditions: in vivo, time 0.02-24 hrs; in short: as §3
[25] = Apparent permeability across apical to basolateral side in MDCK-MDR1 cells at 10 uM measured at 60 mins by LC-MS/MS analysis; type: ADME, cell-based, Canis lupus familiaris; conditions: dog, mdck-mdr1, 1 h, 10 µM
[26] = Efflux ratio of apparent permeability in MDCK-MDR1 cells at 10 uM measured at 60 mins by LC-MS/MS analysis; type: ADME, cell-based, Canis lupus familiaris; conditions: dog, mdck-mdr1, 1 h, 10 µM
[27] = Intrinsic clearance in rat hepatocytes assessed per million cells at 3 uM measured up to 60 mins by LC-MS/MS analysis; type: ADME, cell-based, Hepatocyte; conditions: read-out: CLH

SMILES | EC50 [1] | CC50 [2] | solubility kinetic at 200 µM [3] | Papp at 1 h, 10 µM [4] | fraction unbound at 5 µM [5] | fraction unbound at 5 µM [6] | fraction unbound at 5 µM [7] | Microsomal intrinsic clearance [8] | intrinsic clearance [9] | intrinsic clearance (CLint) [10] | half-life [11] | half-life [12] | half-life [13] | solubility thermodynamic [20] | Cmax [21] | clearance [22] | Vd [23] | bioavailability [24] | other results
CC(C)CCn1c(CN2C(=O)C3(CCCC3)c3ccncc32)nc2cc(CN)ccc21 | 0.31 µM | 23.1 µM | 160 µM (≈ 66.8 µg/mL) | 11 ×10⁻⁶ cm/s | 0.24 | 0.14 | 0.17 | < 31 µL/min | < 28 µL/min | 488 µL/min | > 89 min | > 100 min | 6 min | – | – | – | – | – | –
CC(C)CCn1c(CN2C(=O)C3(CC3)c3ccccc32)nc2cc(CN)ccc21 | 0.031 µM | 15.3 µM | 155 µM (≈ 60.2 µg/mL) | 12 ×10⁻⁶ cm/s | 0.1 | 0.1 | 0.07 | < 19 µL/min | < 28 µL/min | 592 µL/min | > 95 min | > 100 min | 5 min | 155 µM (≈ 60.2 µg/mL) | 6 ng/mL | 98 mL/min/kg | 34 L/kg | 4% | Cmax [14]: 6 ng/mL; clearance [15]: 98 mL/min/kg; Vd [16]: 34 L/kg; bioavailability [17]: 4%; Drug metabolism [18]: Metabolite_Detected; Drug metabolism [19]: Metabolite_Detected
CC(C)CCn1c(CN2C(=O)C3(CC3)c3ccc(F)cc32)nc2cc(CN)ccc21 | 0.0008 µM | 3 µM | – | – | 0.333 | 0.151 | 0.184 | 45 µL/min | 6.23 µL/min | 50.7 µL/min | – | – | – | 176 µM (≈ 71.7 µg/mL) | 44.2 ng/mL | 174 mL/min/kg | 54.3 L/kg | 25% | Papp [25]: 0.75 10^-6 cm/s; Ratio [26]: 88; hepatocyte CLint at 3 µM [27]: 43.1 µL/min/1e6 cells
